Measured values taken from ChEMBL document CHEMBL3352514, “Anti-cancer activity of carbamate derivatives of melampomagnolide B” (Bioorg Med Chem Lett, 2014).

Columns and labels:
[1] = Growth inhibition of human HCT116 cells; assay type: functional; details: HCT-116
Procedure, shortened: (§1)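 NCI 60-cell-line tumour panel. Compounds were first screened at a single concentration of 10 µM, then tested in 5-dose assays. Growth was read as the change in optical density, expressed as a percentage of control. GI50 is the concentration (µM) that halves cellular growth, and the values were taken from the NCI database.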

CAKI-1 = experiment: Growth inhibition of human CAKI-1 cells; assay type: functional; procedure, shortened: as §1
T47D = experiment: Growth inhibition of human T47D cells; assay type: functional; procedure, shortened: as §1
IGROV-1 = experiment: Growth inhibition of human IGROV1 cells; assay type: functional; procedure, shortened: as §1
NCI-H522 = experiment: Growth inhibition of human NCI-H522 cells; assay type: functional; procedure, shortened: as §1
[2] = Half life in human plasma; assay type: ADME, cell-free
TK-10 = experiment: Growth inhibition of human TK10 cells; assay type: functional; procedure, shortened: as §1
[3] = Growth inhibition of human LOXIMVI cells; assay type: functional; details: LOX IMVI; procedure, shortened: as §1
[4] = Growth inhibition of human COLO205 cells; assay type: functional; details: COLO 205; procedure, shortened: as §1
DU-145 = experiment: Growth inhibition of human DU145 cells; assay type: functional; procedure, shortened: as §1
[5] = Growth inhibition of human MOLT4 cells; assay type: functional; details: MOLT-4; procedure, shortened: as §1
CCRF-CEM = experiment: Growth inhibition of human CCRF-CEM cells; assay type: functional; procedure, shortened: as §1
[6] = Growth inhibition of human BT549 cells; assay type: functional; details: BT-549; procedure, shortened: as §1
[7] = Growth inhibition of human RXF393 cells; assay type: functional; details: RXF 393; procedure, shortened: as §1
MDA-MB-468 = experiment: Growth inhibition of human MDA-MB-468 cells; assay type: functional; procedure, shortened: as §1
M14 = experiment: Growth inhibition of human M14 cells; assay type: functional; procedure, shortened: as §1
MDA-MB-435 = experiment: Growth inhibition of human MDA-MB-435 cells; assay type: functional; procedure, shortened: as §1
[8] = Growth inhibition of human SF539 cells; assay type: functional; details: SF-539; procedure, shortened: as §1
[9] = Growth inhibition of human RPMI8226 cells; assay type: functional; details: RPMI-8226; procedure, shortened: as §1
SR = experiment: Growth inhibition of human SR cells; assay type: functional; procedure, shortened: as §1
ACHN = experiment: Growth inhibition of human ACHN cells; assay type: functional; procedure, shortened: as §1
[10] = Growth inhibition of human HOP92 cells; assay type: functional; details: HOP-92; procedure, shortened: as §1
Malme-3M = experiment: Growth inhibition of human MALME-3M cells; assay type: functional; procedure, shortened: as §1
MCF7 = experiment: Growth inhibition of human MCF7 cells; assay type: functional; procedure, shortened: as §1
SNB-75 = experiment: Growth inhibition of human SNB75 cells; assay type: functional; procedure, shortened: as §1
SW-620 = experiment: Growth inhibition of human SW620 cells; assay type: functional; procedure, shortened: as §1
K562 = experiment: Growth inhibition of human K562 cells; assay type: functional; procedure, shortened: as §1
[11] = Growth inhibition of human OVCAR3 cells; assay type: functional; details: OVCAR-3; procedure, shortened: as §1
HL-60(TB) = experiment: Growth inhibition of human HL-60(TB) cells; assay type: functional
Procedure, shortened: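 Tested in the NCI 60 human tumour cell line panel. Compounds were first screened at a single concentration of 10 µM, and hits were then run in a five-dose assay. Growth was read as the change in optical density, expressed as a percentage of control. GI50 is the concentration that halves cellular growth, taken from the NCI database.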

| SMILES | GI50 [1] [µM] | GI50 (CAKI-1) [µM] | GI50 (T47D) [µM] | GI50 (IGROV-1) [µM] | GI50 (NCI-H522) [µM] | GI50 (TK-10) [µM] | GI50 [3] [µM] | GI50 [4] [µM] | GI50 (DU-145) [µM] | GI50 [5] [µM] | GI50 (CCRF-CEM) [µM] | GI50 [6] [µM] | GI50 [7] [µM] | GI50 (M14) [µM] | GI50 (MDA-MB-435) [µM] | GI50 [8] [µM] | GI50 [9] [µM] | GI50 (ACHN) [µM] | GI50 [10] [µM] | GI50 (MCF7) [µM] | further results |
| --- | --- | --- | --- | --- | --- | --- | --- | --- | --- | --- | --- | --- | --- | --- | --- | --- | --- | --- | --- | --- | --- |
| C=C1C(=O)O[C@@H]2C3O[C@]3(C)CC/C=C(\C)CC[C@@H]12 (stereo not given in full) | 10 | 10 | – | – | – | – | – | – | – | – | – | – | – | – | – | – | – | – | – | – | – |
| C=C1C(=O)O[C@H]2[C@H]1CC/C(COC(=O)NCCc1ccccn1)=C\CC[C@@]1(C)O[C@@H]21 | 1.89 | 2.88 | 6.19 | 14.4 | 1.64 | 3.78 | 4.96 | 3.54 | 4.59 | 5.54 | 2.65 | 2.6 | 2.22 | 5.58 | 6.01 | 5.77 | 8.2 | 2.75 | 2.25 | 2.85 | half-life [2]: 1.67 h; GI50 (MDA-MB-468): 3.22 µM; GI50 (SR): 4.1 µM; GI50 (Malme-3M): 7.52 µM; GI50 (SNB-75): 3.78 µM; GI50 (SW-620): 3.13 µM |
| C=C1C(=O)O[C@H]2[C@H]1CC/C(COC(=O)N1CCC(F)(F)CC1)=C\CC[C@@]1(C)O[C@@H]21 | 1.41 | 2.03 | 3.07 | 2.31 | 1.25 | 2.6 | 2.23 | 2.06 | 2.44 | 2.05 | 0.68 | 2.69 | 1.2 | 2.84 | 0.46 | 1.98 | 1.98 | 1.79 | 1.45 | 1.62 | half-life [2]: 8 h; GI50 (K562): 3.45 µM; GI50 [11]: 1.69 µM; GI50 (MDA-MB-468): 0.57 µM; GI50 (HL-60(TB)): 2.04 µM; GI50 (SR): 1.38 µM; GI50 (Malme-3M): 1.9 µM; GI50 (SNB-75): 6.13 µM; GI50 (SW-620): 1.46 µM |
| C=C1C(=O)O[C@H]2[C@H]1CC/C(COC(=O)Nc1n[nH]c(SC)n1)=C\CC[C@@]1(C)O[C@@H]21 | 1.13 | 1.99 | 2.23 | 3.66 | 1.26 | 2.51 | 1.95 | 1.79 | 3.49 | 2.32 | 0.62 | 1.47 | 0.9 | 1.59 | 2.24 | 1.76 | 2.57 | 1.75 | 0.65 | 1.33 | half-life [2]: 1.67 h; GI50 (MDA-MB-468): 1.29 µM; GI50 (SR): 2.36 µM; GI50 (Malme-3M): 2.32 µM; GI50 (SNB-75): 1.71 µM; GI50 (SW-620): 1.12 µM |
| C/C1=C\CC[C@@]2(C)O[C@@H]2[C@H]2OC(=O)C(CN(C)C)[C@@H]2CC1 (stereo not given in full) [DIMETHYLAMINOPARTHENOLIDE] | 5.01 | 12.5 | 39.8 | 19.9 | 2.51 | 3.16 | 10 | 31.6 | 5.01 | 3.16 | 1.99 | 5.01 | 15.8 | 15.8 | 7.94 | 2.51 | 2.51 | 15.8 | 10 | 5.01 | GI50 (K562): 2.51 µM; GI50 [11]: 12.5 µM; GI50 (HL-60(TB)): 1.58 µM; GI50 (SW-620): 3.98 µM |
| C=C1C(=O)O[C@H]2[C@H]1CC/C(COC(=O)NCCN1CCOCC1)=C\CC[C@@]1(C)O[C@@H]21 | 2.87 | 4.31 | 6.32 | 3.49 | 2.13 | 3.93 | 4.84 | 8.89 | 3.74 | 5 | 3.03 | 4.99 | 3 | 7.97 | 5.89 | 14.4 | 5.72 | 3.74 | 2.3 | 3.54 | half-life [2]: 1.67 h; GI50 (K562): 3.37 µM; GI50 [11]: 6.2 µM; GI50 (MDA-MB-468): 3.26 µM; GI50 (HL-60(TB)): 3.59 µM; GI50 (SR): 3.65 µM; GI50 (Malme-3M): 6.12 µM; GI50 (SNB-75): 19.5 µM; GI50 (SW-620): 3.48 µM |
| C=C1C(=O)O[C@H]2[C@H]1CC/C(COC(=O)NCCN1CCCC1)=C\CC[C@@]1(C)O[C@@H]21 | 3.18 | 6.86 | 4.86 | 4.09 | 1.78 | 3.11 | 7.88 | 4.78 | 7.42 | 3.48 | 2.49 | 4.75 | 4.08 | 9.65 | 6.56 | 15 | 8.71 | 3.8 | 2.25 | 3.91 | half-life [2]: 1.67 h; GI50 (K562): 3.26 µM; GI50 [11]: 8.41 µM; GI50 (MDA-MB-468): 2.3 µM; GI50 (HL-60(TB)): 4.15 µM; GI50 (SR): 10.2 µM; GI50 (Malme-3M): 4.18 µM; GI50 (SNB-75): 18 µM; GI50 (SW-620): 3.46 µM |
